T cruzi repl = T. cruzi replication inhibition; actives 1.4% (n = 300,000); AID 1885; T. cruzi beta-gal in NIH3T3, luminescence, 90 h; inhibition, % (concentration not given with the values);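 active = mean inhibition across valid replicates above about 55%, limit read from the data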;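 note: signal also drops with host cell toxicity which is not excluded here; higher percent means less beta-gal luminescence so fewer parasites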
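assay system = mouse NIH/3T3 fibroblasts infected with β-gal-expressing T. cruzi Tulahuen C4 | input = 5,000 NIH/3T3 host cells per well | buffer or medium = DMEM plus 2% FBS | timing = 3 h host attachment, then at least 90 h co-culture | measured by = GalScreen luminescence, 60 min | evaluation = luminescence reflecting intracellular parasite burden, expressed as percent inhibition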
CSC inhib = blocks cancer stem cells. inhibition, % at 7.5 µM. actives 1.1% (n = 300,000). cancer stem cell-like cells viability, luminescence; in the data active = inhibition above about 75%; tested in HMLE shEcad cells
Calb FLC = affects C. albicans growth with fluconazole; C. albicans CaCi-2 + fluconazole, Alamar Blue growth, 48 h; growth inhibition, % (test concentration not listed); actives 0.57% (n = 300,000); AID 1979;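 active = growth inhibition above about 58% in most replicates, limit read from the data, passing the limit was not always enough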;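 note: all wells also contain fluconazole at 8 µg/ml as a sub-toxic cotreatment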
Beta apoptosis = beta cell apoptosis inhibition; protection from apoptosis, % (test concentration not listed); INS-1E cytokine-induced death, ATP luminescence, 48 h; percent of positive-control rescue, neutral wells zero; actives 0.8% (n = 300,000);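 active = Every replicate reaches about 75%, or at least half do and their mean reaches it too, limit read from the data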;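 note: higher means more ATP so stronger rescue from cytokine killing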
SKKanGAS inh = SKKanGAS growth inhibition. S. pyogenes SKKanGAS, kanamycin growth, BacTiter-Glo, 6 h. inhibition, % at 7.5 µM. actives 1.3% (n = 300,000). AID 1662;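 active = mean replicate score, as percent of positive control median, at least 50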;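 note: strain carries kanamycin resistance gene driven by streptokinase promoter and grows in 40 µg/ml kanamycin; loss of luminescence reflects streptokinase promoter inhibition or plain growth inhibition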
Mdm2 MdmX PPI = disrupts the human Mdm2-MdmX interaction. O15151+Q00987. SaOS-2 split-luciferase Mdm2/MdmX complementation, luminescence. inhibition, % at 8 µM. actives 3% (n = 330,000). AID 485346;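 active = inhibition of at least 50% at 8 µM in the primary screen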
Target sequence (O15151 whole entry, looked up): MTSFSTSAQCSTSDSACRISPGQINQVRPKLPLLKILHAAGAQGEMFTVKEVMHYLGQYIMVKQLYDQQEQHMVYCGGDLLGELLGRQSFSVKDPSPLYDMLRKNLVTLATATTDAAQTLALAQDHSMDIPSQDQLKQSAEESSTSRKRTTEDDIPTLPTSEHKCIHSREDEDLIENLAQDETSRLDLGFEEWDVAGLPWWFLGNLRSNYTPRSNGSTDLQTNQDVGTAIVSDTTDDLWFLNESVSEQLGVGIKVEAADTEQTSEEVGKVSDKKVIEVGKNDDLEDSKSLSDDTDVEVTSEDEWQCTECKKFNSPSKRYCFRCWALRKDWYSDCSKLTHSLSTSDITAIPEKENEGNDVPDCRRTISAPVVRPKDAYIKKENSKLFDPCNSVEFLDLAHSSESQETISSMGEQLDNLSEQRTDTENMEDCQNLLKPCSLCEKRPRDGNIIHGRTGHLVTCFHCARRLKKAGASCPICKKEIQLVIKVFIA
Target sequence (Q00987 whole entry, looked up): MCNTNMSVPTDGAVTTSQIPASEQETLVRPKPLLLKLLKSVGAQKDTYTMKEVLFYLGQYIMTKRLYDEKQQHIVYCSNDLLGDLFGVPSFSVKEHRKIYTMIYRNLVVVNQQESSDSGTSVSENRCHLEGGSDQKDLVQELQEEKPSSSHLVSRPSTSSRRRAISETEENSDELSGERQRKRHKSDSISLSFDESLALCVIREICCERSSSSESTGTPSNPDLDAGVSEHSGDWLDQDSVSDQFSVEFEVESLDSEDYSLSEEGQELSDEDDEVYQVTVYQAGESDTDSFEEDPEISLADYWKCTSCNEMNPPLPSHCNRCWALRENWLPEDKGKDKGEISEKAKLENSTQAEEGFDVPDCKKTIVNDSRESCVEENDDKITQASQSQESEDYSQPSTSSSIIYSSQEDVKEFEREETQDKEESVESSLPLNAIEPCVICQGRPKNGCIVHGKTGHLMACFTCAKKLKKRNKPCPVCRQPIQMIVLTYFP
Mdm2-MdmX conf = human Mdm2/MdmX binding inhibition, confirmed; shares compounds with Mdm2 MdmX PPI; inhibition, % at 8 µM; AID 489028; luminescent assay; actives 55% (n = 10,000); in the data active = inhibition above about 40%
Full FLuc ctr = inhibits full-length luciferase, flagging false Mdm2/MdmX hits; shares compounds with Mdm2 MdmX PPI; SaOS-2 full-length luciferase counterscreen, luminescence; inhibition, % at 8 µM; actives 77% (n = 6,200); AID 504607;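 active = mean inhibition at 8 µM reaching about 37%, which flags the compound as non-specific, limit read from the data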;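 note: p53-null SaOS-2 cells with luciferase driven by a doxycycline-inducible promoter; compound on cells about two nights before reading with doxycycline added after day one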
Of the large screens only hits and unclear results are named; the others gave an inactive call (follow-up assays come after a bar, where shown). Hits are enriched below; roughly 5.7% of the tested compounds scored in any of these assays.

Cc1ccccc1CS(=O)(=O)c1nnc([C@H](Cc2ccccc2)NC(=O)OC(C)(C)C)o1	CSC inhib 99, Beta apoptosis 93, Mdm2 MdmX PPI 100 | Mdm2-MdmX conf 53 | Full FLuc ctr inactive
O=C1C(=C2SCCCS2)CC/C1=C\c1ccc(F)cc1	Mdm2 MdmX PPI 82 | Mdm2-MdmX conf 81 | Full FLuc ctr inactive
O=C(NCCc1ccc(Cl)cc1)C1CCC(CNc2nc(=S)[nH]c3ccccc23)CC1 (stereo not given)	Mdm2 MdmX PPI 67.1 | Mdm2-MdmX conf inactive | Full FLuc ctr 60.6
Nc1nonc1-n1nnc(C(=O)N/N=C/c2ccc(Cl)cc2Cl)c1CN1CCCCC1	none (no result: CSC inhib)
O=C(N/N=C/c1coc2ccc(Cl)cc2c1=O)c1ccncc1	Mdm2 MdmX PPI 60 | Mdm2-MdmX conf 44 | Full FLuc ctr 63
CC1CCN(CC(CS(=O)(=O)c2ccc([N+](=O)[O-])cc2)N2CCC(C)CC2)CC1 (stereo not given)	CSC inhib inconclusive, Mdm2 MdmX PPI 99.8 | Mdm2-MdmX conf 99.5 | Full FLuc ctr 50.5
CCOC(=O)[C@H]1[C@H]2COc3ccc(Cl)cc3[C@@H]2N2C(=O)CN(CC3CCCO3)C(=O)[C@@]12C (stereo not given in full)	none (no result: T cruzi repl, Calb FLC, SKKanGAS inh)
C[C@]12c3[nH]c4cc(-c5ccco5)ccc4c3CCN1C(=O)[C@@H](CC(=O)NCC13CC4CC(CC(C4)C1)C3)C[C@@H]2C(=O)N1CCCCC1	Mdm2 MdmX PPI 78 (no result: T cruzi repl, CSC inhib, Calb FLC, Beta apoptosis, SKKanGAS inh) | Mdm2-MdmX conf inactive
Nc1nonc1-n1nnc(C(=O)N/N=C/c2cc(Cl)ccc2O)c1CN1CCCCCC1	T cruzi repl 56, CSC inhib inconclusive, Calb FLC 101, Beta apoptosis 91, SKKanGAS inh 50, Mdm2 MdmX PPI 68 | Mdm2-MdmX conf 56 | Full FLuc ctr inactive
CCCCCn1c(=NC(=O)c2cccnc2)c(C#N)cc2c(=O)n3cccc(C)c3nc21	Mdm2 MdmX PPI 73 | Mdm2-MdmX conf 51 | Full FLuc ctr 42
O=c1[nH]c2ccc(Cl)cc2c(O)c1-c1ccccc1	none
O=C(NCCC1=CCCCC1)C(=O)NCC(c1ccco1)N1CCN(c2ccc(F)cc2)CC1 (stereo not given)	none
CCN(CCNC(=O)C1CCN(Cc2nc(-c3ccc(Cl)cc3)oc2C)CC1)c1ccccc1	Calb FLC inconclusive, Mdm2 MdmX PPI 51 (no result: Beta apoptosis) | Mdm2-MdmX conf 54 | Full FLuc ctr 48
O=C(COc1ccccc1[N+](=O)[O-])OCC(=O)c1ccc(Br)s1	none (no result: T cruzi repl, Calb FLC, SKKanGAS inh)
O=c1cc(CN2CCN(c3ccccc3)CC2)c2cc(O)c(-c3ccccc3)cc2o1	Mdm2 MdmX PPI 73 | Mdm2-MdmX conf inactive
Cc1cc(C(=O)COC(=O)c2cccnc2Cl)c(C)n1CC1CCCO1 (stereo not given)	Mdm2 MdmX PPI 79.1 | Mdm2-MdmX conf 81.5 | Full FLuc ctr 97.4
CCONc1ncnc2nonc12	Calb FLC inconclusive
COc1ccc(C2c3c(ncn(CCCN4CCOCC4)c3=N)Oc3ccc4ccccc4c32)cc1OC (stereo not given)	Mdm2 MdmX PPI 86 | Mdm2-MdmX conf 51 | Full FLuc ctr 67
COC(=O)c1c(N)sc(C(=O)NCCc2ccccc2)c1C	Mdm2 MdmX PPI 64.6 | Mdm2-MdmX conf 59.4 | Full FLuc ctr 73.1
Cc1ccccc1NC(=S)NCc1ccc2[nH]c3c(c2c1)CCCC3	Mdm2 MdmX PPI 65.4 (no result: Beta apoptosis) | Mdm2-MdmX conf inactive
COc1ccc(Cl)cc1Nc1nc2ccc(C)cc2n2cnnc12	Mdm2 MdmX PPI 55 | Mdm2-MdmX conf inactive
COC(=O)c1ccccc1NC1=C/C(=N\S(=O)(=O)c2cccs2)c2ccccc2C1=O	CSC inhib 102, Beta apoptosis 96, Mdm2 MdmX PPI 100 | Mdm2-MdmX conf 79 | Full FLuc ctr 58
COc1ccc(CCNC(=O)CCc2ccc(S(=O)(=O)NCC(C)C)cc2)cc1OC	none
COC(=O)[C@@]12CCCCN1[C@H](c1ccc(-c3ccc(F)cc3)c(OC)c1)[C@@H]1C(=O)N(C)C(=O)[C@@H]12	none (no result: T cruzi repl, Calb FLC, SKKanGAS inh)
Cc1ccc(Cl)cc1NC(=S)NCCCSC1CCCCC1	none
Cc1cc(NC(=O)CSc2nnc(-c3ccccc3)c(-c3ccccc3)n2)no1	Mdm2 MdmX PPI 53 | Mdm2-MdmX conf 56 | Full FLuc ctr 47
COc1ccc(OC)c(NC(=O)C2CCC(CNc3c(N4CCC(C)CC4)c(=O)c3=O)CC2)c1 (stereo not given)	Mdm2 MdmX PPI 52 (no result: Beta apoptosis) | Mdm2-MdmX conf inactive
O=C(CSc1ccc(-c2ccccc2)nn1)NCc1ccco1	none
CN(C)CCCNC(=O)C1(O)c2cc(Br)ccc2NC(=O)N1c1c(F)cccc1F (stereo not given)	none
Cc1ccccc1Cn1c(O)c(N=NC(=S)Nc2ccccc2F)c2ccccc21	SKKanGAS inh inconclusive

Bioassay records (PubChem BioAssay)
